A short description of series [1]: AUC (0 to 1440 mins) in male albino Wistar rat plasma at 0.013 mg/kg, iv measured upto 1440 mins by HPLC-MS analysis. It is filed as ADME, organism-based. The note with it: in vivo, 24 h. In a few lines: (§1)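 Single tail-vein injection into male wild-type rats, 0.1 mL per 100 g body weight. Solutions were 20 or 25 μM in saline with 3% DMSO, giving 0.013 or 0.018 mg/kg. Rats were exsanguinated at 5–1440 min (9 time-points, 3 per point). Plasma and brain levels were measured by HPLC-MS. Parameters came from non-compartmental analysis; values are mean ± SE of three.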

Series [2] is described as follows: Cmax in male albino Wistar rat plasma at 60 mg/kg, po measured upto 1440 mins by HPLC-MS analysis. In kind it is ADME, organism-based. In a few lines:
(§2)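 Oral gavage via blunt needle into the stomach of male wild-type rats. Dose was 60 mg/kg from a 16 mM solution in 10% NMP, 25% Kolliphor EL and 65% saline. Rats were sacrificed at 15 time-points from 5 to 1440 min, 3 per point. Plasma and brain were analysed by HPLC-MS with non-compartmental analysis; values are mean ± SE of three.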

Series [3] has as its system SH-SY5Y. Nature of the series: Reduction in glutathione level in human SH-SY5Y cells at 100 uM measured after 24 hrs by monochlorobimane assay. In kind it is functional, cell-based. Put shortly: (§3)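 SH-SY5Y cells (passages 14–18) in DMEM/F12 with 15% FBS were exposed to compound (0.1–100 μM) for 4 or 24 h. Monochlorobimane was then added to a final 40 μmol/L, and fluorescence (394/490 nm) was followed for 10 min. GSH is the slope as % of control, mean ± SD, triplicate of ≥3 experiments.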

The nature of series [4]: Half life in male albino Wistar rat plasma at 0.013 mg/kg, iv measured upto 1440 mins by HPLC-MS analysis. It is filed as ADME, organism-based. Put shortly: as §1
A short description of series [5]: AUC (0 to 1440 mins) in male albino Wistar rat brain at 0.013 mg/kg, iv measured upto 1440 mins by HPLC-MS analysis. The conditions noted are these: in vivo, 24 h. In kind it is ADME, organism-based. In a few lines: as §1
A short description of series [6]: Cmax in male albino Wistar rat brain at 60 mg/kg, po measured upto 1440 mins by HPLC-MS analysis. In kind it is ADME, organism-based. In a few lines: as §2
Series [7] in a line: Tmax in male albino Wistar rat plasma at 0.013 mg/kg, iv measured upto 1440 mins by HPLC-MS analysis. It is filed as ADME, organism-based. Put shortly: as §1
Series [8] in a line: Tmax in male albino Wistar rat brain at 0.013 mg/kg, iv measured upto 1440 mins by HPLC-MS analysis. In kind it is ADME, organism-based. In a few lines: as §1
The nature of series [9]: Permeability coefficient in male albino Wistar rat assessed as ratio of brain AUC to plasma AUC at 60 mg/kg, po measured upto 1440 mins by HPLC-MS analysis. In kind it is ADME, organism-based. In a few lines: as §2
The nature of series [10]: Apparent volume of distribution in male albino Wistar rat plasma at 0.013 mg/kg, iv measured upto 1440 mins by HPLC-MS analysis. The conditions noted are these: read-out: Vz. In kind it is ADME, organism-based. In a few lines:
as §1

Series [11] can be described thus: Cmax in male albino Wistar rat plasma at 0.013 mg/kg, iv measured upto 1440 mins by HPLC-MS analysis. In kind it is ADME, organism-based. In a few lines: as §1
Series [12] is described as follows: MRT in male albino Wistar rat plasma at 0.013 mg/kg, iv measured upto 1440 mins by HPLC-MS analysis. It is filed as ADME, organism-based. Put shortly: as §1
A short description of series [13]: Cmax in male albino Wistar rat brain at 0.013 mg/kg, iv measured upto 1440 mins by HPLC-MS analysis. It is filed as ADME, organism-based. In a few lines: as §1
Series [14] concerns SH-SY5Y. Nature of the series: Reduction in dehydrogenase activity in human SH-SY5Y cells at 100 uM measured after 4 to 24 hrs by […] assay. In kind it is functional, cell-based. The note with it: time 4-24 hrs. Put shortly: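 SH-SY5Y cells (passages 14–18) in DMEM/F12 with 15% FBS were exposed to compound (0.1–100 μM) for 4 and 24 h. WST-1 reagent was added and the absorbance change at 440 nm was read over 0–1 h. Results are % of control cells, mean ± SD, triplicate of ≥3 experiments.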

The test system of series [15] is SH-SY5Y. In words: Reduction in glutathione level in human SH-SY5Y cells at 100 uM measured after 4 hrs by monochlorobimane assay. It is filed as functional, cell-based. Put shortly:
as §3

Series [16] can be described thus: Permeability coefficient in male albino Wistar rat assessed as ratio of brain AUC to plasma AUC at 0.013 mg/kg, iv measured upto 1440 mins by HPLC-MS analysis. In kind it is ADME, organism-based. In a few lines: as §1
A short description of series [17]: Tmax in male albino Wistar rat plasma at 0.018 mg/kg, iv measured upto 1440 mins by HPLC-MS analysis. In kind it is ADME, organism-based. In a few lines:
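Single tail-vein injection in male wild-type rats of a 25 μM dosing solution in saline with 3% DMSO, given at 0.1 mL per 100 g body weight. Three animals were killed at each of 5, 15, 30, 60, 90, 180, 240, 360 and 1440 min and exsanguinated. Plasma levels were measured by HPLC-MS. Parameters came from non-compartmental analysis, reported as mean ± SE of three.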

Series [18] can be described thus: Cmax in male albino Wistar rat plasma at 0.018 mg/kg, iv measured upto 1440 mins by HPLC-MS analysis. In kind it is ADME, organism-based. In a few lines: as §1
Series [19] in a line: Apparent volume of distribution in male albino Wistar rat plasma at 0.018 mg/kg, iv measured upto 1440 mins by HPLC-MS analysis. It is filed as ADME, organism-based. The note with it: read-out: Vz. Put shortly:
as §1

Series [20] in a line: Permeability coefficient in male albino Wistar rat assessed as ratio of brain AUC to plasma AUC at 0.018 mg/kg, iv measured upto 1440 mins by HPLC-MS analysis. It is filed as ADME, organism-based. Put shortly: as §1
The nature of series [21]: Half life in male albino Wistar rat plasma at 0.018 mg/kg, iv measured upto 1440 mins by HPLC-MS analysis. In kind it is ADME, organism-based. Put shortly:
as §1

A short description of series [22]: MRT in male albino Wistar rat plasma at 0.018 mg/kg, iv measured upto 1440 mins by HPLC-MS analysis. In kind it is ADME, organism-based. Put shortly:
as §1

Series [23] in a line: AUC (0 to 1440 mins) in male albino Wistar rat brain at 0.018 mg/kg, iv measured upto 1440 mins by HPLC-MS analysis. The conditions noted are these: in vivo, 24 h. It is filed as ADME, organism-based. In a few lines: as §1
A short description of series [24]: AUC (0 to 1440 mins) in male albino Wistar rat plasma at 0.018 mg/kg, iv measured upto 1440 mins by HPLC-MS analysis. It is filed as ADME, organism-based. The conditions noted are these: in vivo, 24 h. Put shortly:
as §1

The nature of series [25]: Tmax in male albino Wistar rat brain at 0.018 mg/kg, iv measured upto 1440 mins by HPLC-MS analysis. In kind it is ADME, organism-based. In a few lines:
as §1

Each structure is given as a SMILES string. Active and inactive are the calls of the source.

Consider `CC(=O)Nc1ccc2nc(NC(=O)Nc3ccc(O)c(Cl)c3)sc2c1`, for which the AUC in [1] was 5832 pmol·min; in series [5], 3299 pmol·min. Besides, the Cmax in series [2] is 13.5 nM; in series [6] it was 0.206 nM; in [11] it was 0.389 nM; in [13], 0.0126 nM. Also, in the series on SH-SY5Y [3], the inhibition result was “inactive”. Further, the half-life in series [4] worked out at 15.8 min. Moreover, the time of peak concentration (Tmax) in [7] is 5 min; in [8], 15.9 h. In addition, the Kp at 24 h came out at 0.011 in [9] and 0.566 in series [16]. In addition, the Vd in series [10] is 147 L/kg. The molecule also showed an MRT in series [12] of 24.5 min. For the same molecule, the inhibition entry in the series on SH-SY5Y [14] and in the series on SH-SY5Y [15] was “Active” each time.
Regarding `O=C(Nc1ccc(O)c(Cl)c1)Nc1nc2ccc(C(=O)O)cc2s1`, the Cmax in [2] was found to be 6.85 nM; in series [18], 1.54 nM; in [6], 0.154 nM. In addition, the Tmax is 5 min in series [17] and 1.5 h in series [25]. Besides, the Vd in series [19] was 135 L/kg. Besides, the results for the Kp at 24 h in series [20] and in series [9] were 0.002 and 0.095, respectively. Besides, the half-life in series [21] was 29.4 min. Also, in series [22], the MRT was 15.7 min. For the same molecule, the AUC in series [23] was 34 pmol·min; in series [24] it was 18961 pmol·min.

By Cmax is commonly meant the highest concentration seen after dosing. Broadly, the half-life is the time needed for the level to fall by half in the phase considered. By Tmax is commonly meant the time at which the peak concentration occurs. Broadly, the Kp is the ratio of the level in a tissue or fluid to that in plasma or blood. In general, MRT refers to a mean duration of stay, worked out from the concentration-time curve.

Source of the values: ChEMBL document CHEMBL5620402, “Development of submicromolar 17β-HSD10 inhibitors and their in vitro and in vivo evaluation” (Eur J Med Chem, 2023).
